# Assays:
# Cannabinoid receptor 2 [1] = molecular target: T1, Cannabinoid receptor 2 (Homo sapiens, UniProt P34972); assay: Agonist activity at human CB2 receptor expressed in CHO cells at 10 uM by [35]GTPgammaS binding assay relative to HU210; assay type: functional, cell-based
# How it was run: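 Human CB2 stably expressed in CHO cells; agonist-stimulated binding of the nonhydrolyzable GTP analogue [35S]GTPγS, run as described by Savinainen et al. Single test concentration 10 µM. Response expressed as percentage of the full CB1/CB2 agonist HU-210. Mean ± SEM of at least three experiments performed in duplicate.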
# Cannabinoid receptor 2 [2] = molecular target: T1, Cannabinoid receptor 2; assay: Agonist activity at human CB2 receptor expressed in CHO cells by [35]GTPgammaS binding assay; assay type: functional, cell-based
# How it was run: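 hCB2 stably expressed in CHO cells; [35S]GTPγS binding stimulated by agonist, procedure of Savinainen et al. Full concentration–response curves were run only for compounds giving over 50% relative activity at 10 µM. EC50 and Emax were obtained by nonlinear regression fitted to a sigmoidal concentration–response equation.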
# [3] = molecular target: Cannabinoid receptor 1 (Rattus norvegicus) (UniProt P20272); assay: Agonist activity at rat cerebellar membrane CB1 receptor at 10 uM by [35]GTPgammaS binding assay relative to basal level; assay type: functional
# Chain of Cannabinoid receptor 1 (Rattus norvegicus) (P20272 whole entry): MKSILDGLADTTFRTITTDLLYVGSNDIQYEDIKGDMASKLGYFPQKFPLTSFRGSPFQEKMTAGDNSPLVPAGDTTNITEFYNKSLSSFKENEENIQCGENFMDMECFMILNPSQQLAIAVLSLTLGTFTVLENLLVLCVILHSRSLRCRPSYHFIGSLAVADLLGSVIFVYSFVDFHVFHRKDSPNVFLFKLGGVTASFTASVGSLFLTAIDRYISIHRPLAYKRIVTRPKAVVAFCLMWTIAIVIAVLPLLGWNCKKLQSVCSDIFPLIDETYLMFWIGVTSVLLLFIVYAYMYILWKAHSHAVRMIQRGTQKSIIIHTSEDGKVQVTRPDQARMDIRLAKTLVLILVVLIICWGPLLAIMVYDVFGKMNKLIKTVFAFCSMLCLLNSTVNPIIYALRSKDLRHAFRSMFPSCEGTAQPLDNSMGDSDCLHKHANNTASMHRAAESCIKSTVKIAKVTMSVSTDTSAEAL
# How it was run: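 Rat cerebellar membranes (CB1) used to screen for CB1 agonism and antagonism, per a previously described method. [35S]GTPγS binding with compounds at 10 µM. Results given as % basal; mean ± SEM of at least three duplicate experiments.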
# T1 sequence (P34972 whole entry): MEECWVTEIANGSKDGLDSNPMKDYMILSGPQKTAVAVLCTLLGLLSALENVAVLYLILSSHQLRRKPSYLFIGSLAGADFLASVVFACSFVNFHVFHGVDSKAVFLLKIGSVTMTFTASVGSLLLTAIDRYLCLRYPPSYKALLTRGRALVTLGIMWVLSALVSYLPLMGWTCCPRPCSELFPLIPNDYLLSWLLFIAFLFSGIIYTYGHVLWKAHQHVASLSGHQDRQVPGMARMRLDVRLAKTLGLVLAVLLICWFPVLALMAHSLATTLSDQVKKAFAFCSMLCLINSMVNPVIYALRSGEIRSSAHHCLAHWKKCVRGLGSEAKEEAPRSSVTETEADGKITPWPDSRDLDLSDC
Structure (SMILES),Emax (Cannabinoid receptor 2 [1]) [%],EC50 (Cannabinoid receptor 2 [2]) [nM],Activity [3] [%]
O=C(c1ccc(Cl)cc1)c1ccc2ccccc2n1,63,3980,101
CN(C)c1ccccc1C(=O)c1ccc2ccccc2n1,91,794,101
O=C(c1ccc(C(F)(F)F)cc1)c1ccc2ccccc2n1,–,–,105
O=C(c1ccccc1)c1ccc2ccccc2n1,52,7940,103
O=C(c1cccc(C(F)(F)F)c1)c1ccc2ccccc2n1,42,5010,102
O=C(c1cccc(F)c1)c1ccc2ccccc2n1,–,–,106
CN(C)c1ccc(C(=O)c2ccc3ccccc3n2)cc1,62,6310,101
CN(C)c1ccccc1C(=O)c1nccc2ccccc12,95,631,116
O=C(c1ccc(F)cc1)c1ccc2ccccc2n1,–,–,99
O=C(c1ccccc1C(F)(F)F)c1nccc2ccccc12,72,501,112
O=C(c1ccc2ccccc2n1)c1ccccc1C(F)(F)F,87,2000,102
O=C(c1ccc(Cl)c(Cl)c1)c1ccc2ccccc2n1,–,–,100
COc1ccccc1C(=O)c1ccc2ccccc2n1,53,2510,106
CC(C)Oc1ccc(C(=O)c2ccc3ccccc3n2)cc1,–,–,102
O=C(c1cc(C(F)(F)F)cc(C(F)(F)F)c1)c1nccc2ccccc12,–,–,101
COc1cccc(C(=O)c2ccc3ccccc3n2)c1,54,2000,102
O=C(c1cc(C(F)(F)F)cc(C(F)(F)F)c1)c1ccc2ccccc2n1,–,–,108

# Second part, the compound after the results:
Emax (Cannabinoid receptor 2 [1]) [%],EC50 (Cannabinoid receptor 2 [2]) [nM],Activity [3] [%],Structure (SMILES)
–,–,101,O=C(c1ccc(Cl)cc1)c1nccc2ccccc12
–,–,108,COc1ccc(C(=O)c2ccc3ccccc3n2)cc1
–,–,102,O=C(c1ccccc1)c1nccc2ccccc12
–,–,104,O=C(c1ccc(F)cc1)c1nccc2ccccc12
–,–,85,COc1ccc(C(=O)c2nccc3ccccc23)cc1
–,–,100,CCOc1ccc(C(=O)c2ccc3ccccc3n2)cc1
–,–,99,O=C(c1cccc(F)c1)c1nccc2ccccc12
68,2510,99,CN(C)c1ccc(C(=O)c2nccc3ccccc23)cc1
–,–,112,COc1cccc(C(=O)c2nccc3ccccc23)c1
–,–,111,O=C(c1ccc(Cl)c(Cl)c1)c1nccc2ccccc12
57,3160,95,O=C(c1ccc(C(F)(F)F)cc1)c1nccc2ccccc12
–,–,106,O=C(c1cccc(C(F)(F)F)c1)c1nccc2ccccc12
–,–,108,CCCOc1ccc(C(=O)c2ccc3ccccc3n2)cc1
